Laboratory results published in ChEMBL document CHEMBL5036324 (J Med Chem, 2021).
Active and inactive are the calls of the source. No cut-off for these calls is given here.

Legend:
[1] = test system: CT26; assay: Antitumor activity against mouse CT26 cells implanted in BALB/c mouse assessed as tumor growth inhibition at 50 ug, ip administered once a week in presence of anti-PD-1 antibodies and measured every 3 days for 23 days relative to control; type: functional; conditions: dose 50 µg; time 23 day
Method in brief: (§1)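 Subcutaneous CT26 tumours were grown in BALB/c mice, with cells cultured in DMEM/10% FBS. At a mean tumour size of 100 mm³, mice were randomised (n = 5/group). Agonist was given ip once weekly; anti-PD-1 or IgG isotype was given ip at 200 μg twice weekly. Tumour volume (V = 1/2ab²) was measured every 3 days. Mice were euthanised at 2000 mm³.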

[2] = test system: CT26; assay: Antitumor activity against mouse CT26 cells implanted in BALB/c mouse assessed as reduction in tumor volume at 25 ug, ip administered once a week in presence of anti-PD-1 antibodies and measured every 3 days for 23 days; type: functional, organism-based; conditions: dose 25.0 µg, time 23.0 day; method in brief: as §1
[3] = target: T1, TLR7 and TLR8 (Homo sapiens) (UniProt Q9NYK1+Q9NR97); assay: Agonist activity at human TLR7/8 expressed in human PBMC cells assessed as induction of INF-alpha regulated IP-10 production at 0.1 to 32 ug/ml incubated for 12 hrs by multiplexed immunoassay; type: cell-based; conditions: filed as agonist, dose 0.1-32 µg/ml
T1 sequence (Q9NR97 whole entry, looked up): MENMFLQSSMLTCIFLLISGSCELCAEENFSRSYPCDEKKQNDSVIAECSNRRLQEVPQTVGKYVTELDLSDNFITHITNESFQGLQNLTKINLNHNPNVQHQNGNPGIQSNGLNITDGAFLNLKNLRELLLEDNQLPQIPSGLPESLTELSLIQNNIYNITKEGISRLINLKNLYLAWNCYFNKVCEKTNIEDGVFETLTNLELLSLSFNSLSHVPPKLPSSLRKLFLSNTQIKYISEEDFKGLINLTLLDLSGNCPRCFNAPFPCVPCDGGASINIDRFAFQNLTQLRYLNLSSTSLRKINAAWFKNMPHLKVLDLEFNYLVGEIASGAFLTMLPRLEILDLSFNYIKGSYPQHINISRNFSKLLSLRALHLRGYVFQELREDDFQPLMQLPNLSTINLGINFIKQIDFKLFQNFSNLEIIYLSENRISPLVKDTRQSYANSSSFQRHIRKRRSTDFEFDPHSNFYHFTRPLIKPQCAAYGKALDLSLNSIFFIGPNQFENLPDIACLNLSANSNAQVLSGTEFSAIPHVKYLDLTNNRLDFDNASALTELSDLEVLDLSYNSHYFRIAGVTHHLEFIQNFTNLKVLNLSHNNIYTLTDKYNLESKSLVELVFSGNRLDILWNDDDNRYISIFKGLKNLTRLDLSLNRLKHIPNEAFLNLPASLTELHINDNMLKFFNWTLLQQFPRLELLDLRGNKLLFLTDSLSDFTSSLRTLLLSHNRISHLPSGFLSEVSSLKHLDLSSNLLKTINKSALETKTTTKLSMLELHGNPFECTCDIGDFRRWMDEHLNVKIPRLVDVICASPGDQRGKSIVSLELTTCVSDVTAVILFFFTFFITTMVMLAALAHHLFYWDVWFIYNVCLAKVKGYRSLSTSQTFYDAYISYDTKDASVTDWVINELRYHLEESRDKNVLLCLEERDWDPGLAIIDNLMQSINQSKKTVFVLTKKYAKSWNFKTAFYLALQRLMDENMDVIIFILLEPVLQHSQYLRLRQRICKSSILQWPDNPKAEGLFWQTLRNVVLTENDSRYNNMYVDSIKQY
T1 sequence (Q9NYK1 whole entry, looked up): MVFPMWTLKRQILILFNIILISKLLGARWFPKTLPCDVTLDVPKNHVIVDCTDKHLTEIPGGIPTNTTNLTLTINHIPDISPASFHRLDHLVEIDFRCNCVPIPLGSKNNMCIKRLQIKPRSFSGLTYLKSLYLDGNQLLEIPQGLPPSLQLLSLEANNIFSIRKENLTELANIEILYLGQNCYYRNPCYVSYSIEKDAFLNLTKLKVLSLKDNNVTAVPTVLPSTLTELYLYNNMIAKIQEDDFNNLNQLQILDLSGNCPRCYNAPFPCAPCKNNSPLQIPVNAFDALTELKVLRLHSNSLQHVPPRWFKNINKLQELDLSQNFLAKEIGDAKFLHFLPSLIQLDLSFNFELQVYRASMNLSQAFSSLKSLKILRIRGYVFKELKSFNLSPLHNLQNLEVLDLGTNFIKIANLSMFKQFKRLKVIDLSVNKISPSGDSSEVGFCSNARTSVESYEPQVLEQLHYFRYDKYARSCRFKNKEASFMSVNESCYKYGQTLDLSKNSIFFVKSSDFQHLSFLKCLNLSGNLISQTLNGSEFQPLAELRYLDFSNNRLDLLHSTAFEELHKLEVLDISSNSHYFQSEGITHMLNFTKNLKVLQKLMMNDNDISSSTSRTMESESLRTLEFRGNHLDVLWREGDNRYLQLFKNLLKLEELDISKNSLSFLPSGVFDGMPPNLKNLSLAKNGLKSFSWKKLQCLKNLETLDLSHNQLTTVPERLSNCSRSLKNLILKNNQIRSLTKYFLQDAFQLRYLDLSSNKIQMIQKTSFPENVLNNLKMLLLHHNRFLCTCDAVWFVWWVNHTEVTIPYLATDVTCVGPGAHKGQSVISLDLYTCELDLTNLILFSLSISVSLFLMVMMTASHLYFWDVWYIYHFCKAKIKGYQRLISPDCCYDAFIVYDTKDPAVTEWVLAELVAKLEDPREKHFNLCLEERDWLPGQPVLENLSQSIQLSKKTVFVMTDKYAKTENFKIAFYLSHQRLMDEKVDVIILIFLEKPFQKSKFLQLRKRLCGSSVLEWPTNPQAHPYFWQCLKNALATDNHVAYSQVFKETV
Method in brief: (§2)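 Healthy-volunteer PBMCs from a single donor were isolated by Ficoll−Hypaque gradient and plated at 2.0 × 10⁶ cells/mL. They were stimulated for 12 h with escalating compound concentrations. Supernatants were assayed in duplicate on a 41-analyte magnetic bead cytokine/chemokine panel read by Luminex. EC_max is the concentration giving maximal cytokine induction.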

[4] = target: T1, TLR7 and TLR8 (Homo sapiens); assay: Agonist activity at human TLR7/8 expressed in human PBMC cells assessed as induction of MIP-1alpha production at 0.1 to 32 ug/ml incubated for 12 hrs by multiplexed immunoassay; type: cell-based; conditions: filed as agonist, dose 0.1-32 µg/ml; method in brief: as §2
[5] = test system: CT26; assay: Antitumor activity against mouse CT26 cells implanted in BALB/c mouse assessed as tumor growth delay at 25 ug, ip administered once per week and measured every 3 days for 23 days; type: functional, organism-based; conditions: dose 25.0 µg, time 23.0 day; method in brief: as §1
[6] = target: T1, TLR7 and TLR8 (Homo sapiens); assay: Agonist activity at human TLR7/8 expressed in human PBMC cells assessed as induction of IL-8 production at 0.1 to 32 ug/ml incubated for 12 hrs by multiplexed immunoassay; type: cell-based; conditions: filed as agonist, dose 0.1-32 µg/ml; method in brief: as §2
[7] = Subacute toxicity in BALB/c mouse assessed as body weight loss at 1.73 g, ip administered as single dose; type: organism-based; conditions: in vivo
Method in brief: (§3)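 Subacute study in BALB/c mice, with treated and control groups. Body weight was recorded every day. Spleens were weighed and photographed, and tissues were examined by H&E staining.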

[8] = target: T1, TLR7 and TLR8 (Homo sapiens); assay: Agonist activity at human TLR7/8 expressed in human PBMC cells assessed as induction of IFN-alpha2 production at 0.1 to 32 ug/ml incubated for 12 hrs by multiplexed immunoassay; type: cell-based; conditions: filed as agonist, dose 0.1-32 µg/ml; method in brief: as §2
[9] = target: T1, TLR7 and TLR8 (Homo sapiens); assay: Agonist activity at human TLR7/8 expressed in human PBMC cells assessed as induction of TNF-alpha production at 0.1 to 32 ug/ml incubated for 12 hrs by multiplexed immunoassay; type: cell-based; conditions: filed as agonist, dose 0.1-32 µg/ml; method in brief: as §2
[10] = Toxicity in BALB/c mouse implanted with mouse CT26 cells assessed as decrease in body weight at 25 ug, ip administered once a week for 23 days; type: organism-based; conditions: in vivo, 552 h, dose 25 µg, time 23 day
Method in brief: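 CT26 subcutaneous tumor-bearing BALB/c mice (n = 5) were treated from 100 mm³ tumor volume. TLR7/8 agonist was given ip once weekly, alone or with anti-PD-1 antibody (200 μg ip, twice weekly). Body weight was tracked over the treatment period and reported as mean ± SEM.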

[11] = test system: CT26; assay: Antitumor immunity against mouse CT26 cells implanted in BALB/c mouse assessed as increase in infiltration of CD8+ T cytotoxic lymphocytes at 25 ug, ip administered once a week with anti-PD-1 antibody for 23 days by flow cytometry analysis; type: functional, organism-based; conditions: dose 25.0 µg, time 23.0 day
Method in brief: (§4)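 CT26-bearing BALB/c mice (n = 5) were treated ip once weekly with agonist, alone or with anti-PD-1 (200 μg, twice weekly). Tumours were harvested 23 days after implantation, enzymatically and mechanically dissociated into single cells, and stained for surface markers plus intracellular FoxP3 after fixation/permeabilisation. Cells were gated within CD45⁺ for CD11c⁺ DCs, CD11b⁺F4/80⁺MHCII⁺ (M1), CD206⁺ (M2), CD3/CD4/CD8, and CD4⁺CD25⁺FoxP3⁺ Treg, then analysed by flow cytometry.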

[12] = target: hERG (KCNH2) (Homo sapiens, UniProt Q12809); assay: Inhibition of hERG expressed in HEK293 cells at 3 uM relative to control; type: cell-based; conditions: HEK293 cells expressing hERG
Chain of hERG (KCNH2) (Q12809 whole entry): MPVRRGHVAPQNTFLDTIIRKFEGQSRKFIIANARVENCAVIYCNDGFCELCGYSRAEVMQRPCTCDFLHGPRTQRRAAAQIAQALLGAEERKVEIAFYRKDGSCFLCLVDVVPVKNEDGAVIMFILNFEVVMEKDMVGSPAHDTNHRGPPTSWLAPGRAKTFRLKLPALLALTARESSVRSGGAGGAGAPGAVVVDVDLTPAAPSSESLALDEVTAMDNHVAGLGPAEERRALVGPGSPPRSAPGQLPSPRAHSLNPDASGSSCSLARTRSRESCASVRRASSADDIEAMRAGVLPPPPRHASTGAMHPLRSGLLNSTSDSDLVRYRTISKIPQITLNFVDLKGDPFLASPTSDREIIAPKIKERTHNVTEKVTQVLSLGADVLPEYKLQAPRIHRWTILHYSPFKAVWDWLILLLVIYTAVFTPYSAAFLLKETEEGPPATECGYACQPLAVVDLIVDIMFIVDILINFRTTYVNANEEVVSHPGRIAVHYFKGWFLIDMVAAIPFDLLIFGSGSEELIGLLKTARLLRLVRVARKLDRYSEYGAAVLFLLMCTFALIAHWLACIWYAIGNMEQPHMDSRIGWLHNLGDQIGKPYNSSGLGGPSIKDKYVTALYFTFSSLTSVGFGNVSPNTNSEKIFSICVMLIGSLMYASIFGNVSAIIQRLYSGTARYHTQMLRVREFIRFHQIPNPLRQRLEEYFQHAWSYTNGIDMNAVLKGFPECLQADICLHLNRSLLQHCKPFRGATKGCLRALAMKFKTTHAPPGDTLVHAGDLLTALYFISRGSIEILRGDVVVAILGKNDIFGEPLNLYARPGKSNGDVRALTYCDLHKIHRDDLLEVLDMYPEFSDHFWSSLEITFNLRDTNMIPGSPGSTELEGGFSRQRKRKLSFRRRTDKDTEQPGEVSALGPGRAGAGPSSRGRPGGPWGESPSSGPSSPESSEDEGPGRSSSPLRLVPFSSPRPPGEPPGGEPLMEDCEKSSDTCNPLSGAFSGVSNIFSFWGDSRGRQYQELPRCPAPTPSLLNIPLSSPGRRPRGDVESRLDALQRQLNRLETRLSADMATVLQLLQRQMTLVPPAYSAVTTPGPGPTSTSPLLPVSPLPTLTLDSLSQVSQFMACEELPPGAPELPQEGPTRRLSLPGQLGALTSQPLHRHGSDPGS

[13] = target: T1, TLR7 and TLR8 (Homo sapiens); assay: Agonist activity at human TLR7/8 expressed in human PBMC cells assessed as induction of IL-10 production by measuring concentration required to induce maximal response incubated for 12 hrs by multiplexed immunoassay; type: cell-based; conditions: filed as agonist; method in brief: as §2
[14] = target: T1, TLR7 and TLR8 (Homo sapiens); assay: Agonist activity at human TLR7/8 expressed in human PBMC cells assessed as induction of IL-6 production by measuring concentration required to induce maximal response incubated for 12 hrs by multiplexed immunoassay; type: cell-based; conditions: filed as agonist; method in brief: as §2
[15] = Toxicity in BALB/c mouse implanted with mouse CT26 cells assessed as decrease in body weight at 0.9 g, ip administered on day 4; type: organism-based; conditions: in vivo
Method in brief: (§5)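 CT26 cells were grown in DMEM with 10% FBS at 37 °C, 5% CO2, and implanted subcutaneously in BALB/c mice. At a mean tumor volume of 100 mm³, mice were randomized (n = 5 per group). The TLR7/8 agonist was given ip at 25 μg once weekly, with or without anti-PD-1 antibody at 200 μg ip twice weekly. Body weight was tracked over time.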

[16] = Subacute toxicity in BALB/c mouse assessed as body weight loss at 2.19 g, ip administered as single dose; type: organism-based; conditions: in vivo; method in brief: as §3
[17] = test system: CT26; assay: Antitumor immunity against mouse CT26 cells implanted in BALB/c mouse assessed as increase in Teff/Treg ratio at 25 ug, ip administered once a week with anti-PD-1 antibody for 23 days by flow cytometry analysis; type: functional, organism-based; conditions: dose 25.0 µg, time 23.0 day; method in brief: as §4
[18] = test system: CT26; assay: Antitumor immunity against mouse CT26 cells implanted in BALB/c mouse assessed as increase in M1 to M2 like TAM ratio at 25 ug, ip administered once a week for 23 days by flow cytometry analysis; type: functional, organism-based; conditions: dose 25.0 µg, time 23.0 day; method in brief: as §4
[19] = Toxicity in BALB/c mouse implanted with mouse CT26 cells assessed as decrease in body weight at 1.2 g, ip administered on day 4 in combination with anti-PD-1 antibodies; type: organism-based; conditions: in vivo; method in brief: as §5
[20] = target: T1, TLR7 and TLR8 (Homo sapiens); assay: Agonist activity at human TLR7/8 expressed in human PBMC cells assessed as induction of IL-8 production by measuring concentration required to induce maximal response incubated for 12 hrs by multiplexed immunoassay; type: cell-based; conditions: filed as agonist; method in brief: as §2
[21] = target: T1, TLR7 and TLR8 (Homo sapiens); assay: Agonist activity at human TLR7/8 expressed in human PBMC cells assessed as induction of INF-gamma production by measuring concentration required to induce maximal response incubated for 12 hrs by multiplexed immunoassay; type: cell-based; conditions: filed as agonist; method in brief: as §2
[22] = Acute toxicity in BALB/c mouse assessed as mortality at 100 mg/kg, ip administered as single dose; type: organism-based; conditions: in vivo
[23] = test system: CT26; assay: Antitumor immunity against mouse CT26 cells implanted in BALB/c mouse assessed as increase in Teff/Treg ratio at 25 ug, ip administered once a week for 23 days by flow cytometry analysis; type: functional, organism-based; conditions: dose 25.0 µg, time 23.0 day; method in brief: as §4
[24] = target: T1, TLR7 and TLR8 (Homo sapiens); assay: Agonist activity at human TLR7/8 expressed in human PBMC cells assessed as induction of IL-1beta production by measuring concentration required to induce maximal response incubated for 12 hrs by multiplexed immunoassay; type: cell-based; conditions: filed as agonist; method in brief: as §2

## COCCNc1nc(N)nc2ccc(Cc3ccc(CN(C)C)cc3)nc12
[1]
  TGI: 88.9%
[2]
  Activity: Active
[3]
  Activity: Active
[4]
  Activity: Active
[5]
  Activity: Active
[6]
  Activity: Active
[7]
  Activity: Toxic
[8]
  Activity: Active
[9]
  Activity: Active
[10]
  Activity: Non-Toxic

## CCCCNc1nc(N)nc2ccc(Cc3ccc(CN(C)C)cc3)nc12
[11]
  Activity: Active
[12]
  inhibition at 3 µM: 63.2%
[13]
  ECmax: 0.1 µg/mL
[14]
  ECmax: 0.1 µg/mL
[15]
  Activity: Toxic
[16]
  Activity: Toxic
[17]
  Activity: Active
[18]
  Activity: Active
[19]
  Activity: Toxic
[20]
  ECmax: 0.1 µg/mL
[21]
  ECmax: 0.1 µg/mL
[22]
  Activity: Toxic
[23]
  Activity: Active
[24]
  ECmax: 0.1 µg/mL
